We go through 20 molecules from paper PMC8359148 (ACS Omega, 2021).

Bounds are passed on as bounds.

For assay [1], the system named is wild-type P. falciparum 3D7 cells. The assay can be described thus: dose–response assay against 3D7 cells. Type of assay: cell-based. To be noted: Plasmodium falciparum, 3D7, read-out: EC50 3D7. The method in brief: (§1)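 Dose–response EC50 values, each from three or more independent experiments. Dd2 and 3D7 runs use chloroquine as comparator. The selectivity index is calculated as HepG2 EC50 divided by Dd2 EC50.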

The test system of assay [2] is chloroquine-resistant P. falciparum Dd2 parasites. The assay can be described thus: SYBR Green I dose–response assay against Dd2 parasites. As to conditions: Plasmodium falciparum, DD2, read-out: EC50 Dd2, chloroquine-resistant P. falciparum Dd2, three or more independent experiments. Type of assay: cell-based. Put shortly:
as §1

Assay [3] deals with HepG2 (liver hepatocellular carcinoma) cells. The assay can be described thus: HepG2. To be noted: for selectivity index (SI): HepG2 EC50/EC50 Dd2 cells; for EC50: Homo sapiens, HepG2, read-out: EC50 HepG2. Type of assay: cell-based, human. The method in brief:
as §1

Assay [4] has as its system P. falciparum Dd2 cultures. The assay can be described thus: kinetic kill experiments. Type of assay: cell-based, Plasmodium falciparum. As to conditions: Plasmodium falciparum, DD2, read-out: 5 × EC50. Put shortly: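 Asynchronous Dd2 cultures are exposed to test compound for 6, 12, 24 or 48 h at 0.15% DMSO, then washed three times in RPMI and resuspended in culture medium. Parasite growth is monitored daily for 96 h. DHA (50 nM) and atovaquone (6.6 nM) serve as controls.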

Regarding `CCN(CC)CCCC(C)Nc1ccnc2cc(Cl)ccc12` (centres unmarked) [Chloroquine, reference compound], the results for the EC50 in assay [1] and in assay [2] were 17 nM and 190 nM, respectively.

In the case of `CC[C@]12CCCN3CCc4c(n(c5ccccc45)[C@@](O)(C(=O)OC)C1)[C@@H]32` [Compound 1, Vincamine, reference compound], the EC50 in assay [1] and in assay [2] was above 50000 nM in each case.

As to `CC[C@@]12C=C(C(=O)OC)n3c(c(c4ccccc43)CCNCCC1)[C@@H]2c1ccc(O)cc1` [Compound 18, Methyl (11S,19S)-11-ethyl-19-(4-hydroxyphenyl)-8,15-diazatetracyclo[9.6.2.0^2,7.0^8,18]nonadeca-1(18),2(7),3,5,9-pentaene-9-carboxylate], the EC50 in assay [2] worked out at 10800 ± 2930 nM.

On to `CC[C@@]12C=C(C(=O)OC)n3c(c(c4ccccc43)CCN(/C=C/C(=O)OC)CCC1)[C@@H]2c1ccc(OC(C)=O)cc1` [Compound 19, Methyl (11S,19S)-19-[4-(acetyloxy)phenyl]-11-ethyl-15-[(1E)-3-methoxy-3-oxoprop-1-en-1-yl]-8,15-diazatetracyclo[9.6.2.0^2,7.0^8,18]nonadeca-1(18),2(7),3,5,9-pentaene-9-carboxylate], for which, in assay [2], the EC50 was 6110 ± 1560 nM.

For `CC[C@@]12C=C(C(=O)OC)n3c(c(c4ccccc43)CCN(C(C)=O)CCC1)[C@@H]2c1ccc(O)cc1` [Compound 20, methyl (11S,19S)-15-acetyl-11-ethyl-19-(4-hydroxyphenyl)-8,15-diazatetracyclo[9.6.2.0^2,7.0^8,18]nonadeca-1(18),2(7),3,5,9-pentaene-9-carboxylate], the EC50 was 12000 ± 3400 nM in assay [1] and above 20000 nM in assay [2].

On to `CC[C@@]12C=C(C(=O)OC)n3c(c(c4ccccc43)CCN(C(=O)c3ccc(OC)nc3)CCC1)[C@@H]2c1ccc(O)cc1` [Compound 21, methyl (11S,19S)-11-ethyl-19-(4-hydroxyphenyl)-15-(6-methoxypyridine-3-carbonyl)-8,15-diazatetracyclo[9.6.2.0^2,7.0^8,18]nonadeca-1(18),2(7),3,5,9-pentaene-9-carboxylate], for which the figures for the concentration for a half-maximal effect (EC50) in assay [1] and in assay [2] were 1330 ± 180 nM and 630 ± 120 nM, respectively.

Turning to `CC[C@@]12C=C(C(=O)OC)n3c(c(c4ccccc43)CCN(C(=O)COCCOCCOC)CCC1)[C@@H]2c1ccc(O)cc1` [Compound 22, methyl (11S,19S)-11-ethyl-19-(4-hydroxyphenyl)-15-{2-[2-(2-methoxyethoxy)ethoxy]acetyl}-8,15-diazatetracyclo[9.6.2.0^2,7.0^8,18]nonadeca-1(18),2(7),3,5,9-pentaene-9-carboxylate], the EC50 in assay [2] turned out to be 4100 ± 550 nM.

With `CC[C@@]12C=C(C(=O)OC)n3c(c(c4ccccc43)CCN(C(=O)C3CCCCC3)CCC1)[C@@H]2c1ccc(O)cc1` [Compound 23, methyl (11S,19S)-15-cyclohexanecarbonyl-11-ethyl-19-(4-hydroxyphenyl)-8,15-diazatetracyclo[9.6.2.0^2,7.0^8,18]nonadeca-1(18),2(7),3,5,9-pentaene-9-carboxylate], the EC50 in assay [2] was 2530 ± 340 nM.

Consider `CC[C@@]12C=C(C(=O)OC)n3c(c(c4ccccc43)CCN(C(=O)c3ccc(C(F)(F)F)cc3)CCC1)[C@@H]2c1ccc(O)cc1` [Compound 24, methyl (11S,19S)-11-ethyl-19-(4-hydroxyphenyl)-15-[4-(trifluoromethyl)benzoyl]-8,15-diazatetracyclo[9.6.2.0^2,7.0^8,18]nonadeca-1(18),2(7),3,5,9-pentaene-9-carboxylate], for which the EC50 in assay [2] is 1540 ± 4 nM.

As for `CC[C@@]12C=C(C(=O)OC)n3c(c(c4ccccc43)CCN(C(=O)c3cccnc3)CCC1)[C@@H]2c1ccc(O)cc1` [Compound 25, methyl (11S,19S)-11-ethyl-19-(4-hydroxyphenyl)-15-(pyridine-3-carbonyl)-8,15-diazatetracyclo[9.6.2.0^2,7.0^8,18]nonadeca-1(18),2(7),3,5,9-pentaene-9-carboxylate], the EC50 in assay [1] is 2250 ± 400 nM; in assay [2], 550 ± 70 nM; in assay [3], above 25 µM. In addition, the “selectivity index (SI)” value in assay [3] is recorded as above 45.

On to `CC[C@@]12C=C(C(=O)OC)n3c(c(c4ccccc43)CCN(C(=O)c3ccco3)CCC1)[C@@H]2c1ccc(O)cc1` [Compound 26, methyl (11S,19S)-11-ethyl-15-(furan-2-carbonyl)-19-(4-hydroxyphenyl)-8,15-diazatetracyclo[9.6.2.0^2,7.0^8,18]nonadeca-1(18),2(7),3,5,9-pentaene-9-carboxylate], for which the EC50 is 1800 ± 360 nM in assay [1], 2480 ± 330 nM in assay [2] and above 25 µM in assay [3]. The “selectivity index (SI)” value in assay [3] was above 10.

For the molecule `CC[C@@]12C=C(C(=O)OC)n3c(c(c4ccccc43)CCN(C(=O)c3cncnc3)CCC1)[C@@H]2c1ccc(O)cc1` [Compound 27, methyl (11S,19S)-11-ethyl-19-(4-hydroxyphenyl)-15-(pyrimidine-5-carbonyl)-8,15-diazatetracyclo[9.6.2.0^2,7.0^8,18]nonadeca-1(18),2(7),3,5,9-pentaene-9-carboxylate], the concentration giving a half-maximal response (EC50) is 1990 ± 300 nM in assay [1], 730 ± 110 nM in assay [2] and above 25 µM in assay [3]. Moreover, the “selectivity index (SI)” value in assay [3] is above 34.

Take `CC[C@@]12C=C(C(=O)OC)n3c(c(c4ccccc43)CCN(C(=O)c3ccno3)CCC1)[C@@H]2c1ccc(O)cc1` [Compound 28, methyl (11S,19S)-11-ethyl-19-(4-hydroxyphenyl)-15-(1,2-oxazole-5-carbonyl)-8,15-diazatetracyclo[9.6.2.0^2,7.0^8,18]nonadeca-1(18),2(7),3,5,9-pentaene-9-carboxylate]: the EC50 in assay [1] was 970 ± 30 nM; in assay [2] it was 2140 ± 360 nM; in assay [3] it was above 25 µM. Further, the “selectivity index (SI)” value in assay [3] is above 11.

For `CC[C@@]12C=C(C(=O)OC)n3c(c(c4ccccc43)CCN(C(=O)c3ccc[nH]3)CCC1)[C@@H]2c1ccc(O)cc1` [Compound 29, methyl (11S,19S)-11-ethyl-19-(4-hydroxyphenyl)-15-(1H-pyrrole-2-carbonyl)-8,15-diazatetracyclo[9.6.2.0^2,7.0^8,18]nonadeca-1(18),2(7),3,5,9-pentaene-9-carboxylate], the EC50 in assay [1] is 3180 ± 70 nM; in assay [2] it was 2980 ± 400 nM.

Consider `CC[C@@]12C=C(C(=O)OC)n3c(c(c4ccccc43)CCN(C(=O)c3ccncc3)CCC1)[C@@H]2c1ccc(O)cc1` [Compound 31, methyl (11S,19S)-11-ethyl-19-(4-hydroxyphenyl)-15-(pyridine-4-carbonyl)-8,15-diazatetracyclo[9.6.2.0^2,7.0^8,18]nonadeca-1(18),2(7),3,5,9-pentaene-9-carboxylate], for which the EC50 in assay [2] turned out to be 5900 ± 260 nM.

On to `CC[C@@]12C=C(C(=O)OC)n3c(c(c4ccccc43)CCN(C(=O)c3cncc(Cl)c3)CCC1)[C@@H]2c1ccc(O)cc1` [Compound 32, methyl (11S,19S)-15-(5-chloropyridine-3-carbonyl)-11-ethyl-19-(4-hydroxyphenyl)-8,15-diazatetracyclo[9.6.2.0^2,7.0^8,18]nonadeca-1(18),2(7),3,5,9-pentaene-9-carboxylate], for which the EC50 was 2220 ± 340 nM in assay [1], 490 ± 100 nM in assay [2] and above 25 µM in assay [3]. In addition, in assay [3], the “selectivity index (SI)” value is given as above 51.

In the case of `CC[C@@]12C=C(C(=O)OC)n3c(c(c4ccccc43)CCN(C(=O)c3cncc(Br)c3)CCC1)[C@@H]2c1ccc(O)cc1` [Compound 33, methyl (11S,19S)-15-(5-bromopyridine-3-carbonyl)-11-ethyl-19-(4-hydroxyphenyl)-8,15-diazatetracyclo[9.6.2.0^2,7.0^8,18]nonadeca-1(18),2(7),3,5,9-pentaene-9-carboxylate], the EC50 in assay [1] is 1700 ± 320 nM; in assay [2], 650 ± 9 nM; in assay [3], above 25 µM. Further, in assay [3], the “selectivity index (SI)” value is listed as above 38.

Regarding `CC[C@@]12C=C(C(=O)OC)n3c(c(c4ccccc43)CCN(C(=O)c3ccccc3)CCC1)[C@@H]2c1ccc(O)cc1` [Compound 34, methyl (11S,19S)-15-benzoyl-11-ethyl-19-(4-hydroxyphenyl)-8,15-diazatetracyclo[9.6.2.0^2,7.0^8,18]nonadeca-1(18),2(7),3,5,9-pentaene-9-carboxylate], the EC50 is 6600 ± 1060 nM in assay [1] and 2950 ± 1140 nM in assay [2].

In the case of `C[C@H]1[C@@H](O)O[C@@H]2O[C@@]3(C)CC[C@H]4[C@H](C)CC[C@@H]1[C@@]24OO3` [Dihydroartemisinin (DHA), Dihydroartemisinin, reference compound], the concentration giving a half-maximal response (EC50) in assay [4] came to 50 nM.

As to `O=C1C(O)=C([C@H]2CC[C@H](c3ccc(Cl)cc3)CC2)C(=O)c2ccccc21` [atovaquone, reference compound], the half-maximal effective concentration (EC50) in assay [4] came out at 6.6 nM.
